# RBBP9 inh = blocks human serine hydrolase RBBP9 | O75884 | recombinant RBBP9, FP-Rh probe fluorescence polarization | inhibition, % at 7.94 µM | hit rate 0.2% among 220,000;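 active = inhibition above the campaign mean of all tested compounds plus 3 SD, cut at about 14% in these data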;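 note: plate controls were DMSO wells with RBBP9 for no effect and wells lacking RBBP9 protein for full effect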
#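 Test system: recombinant human RBBP9; Timing: 30 min then 45 min, 25 °C; Detection: fluorescence polarization; Control set: RBBP9 with DMSO as uninhibited control, no-protein wells as full inhibition; Compound dosing: one concentration, 7.94 µM nominal, 0.794% DMSO; Probe or stimulus: FP-Rh activity-based probe, 375 nM before mixing.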
# Mcl1 Bid PPI = disrupts binding of human Mcl-1 to Bid peptide | AID 1021 | TR-FRET Mcl-1/Bid-Dy647 peptide binding, 1536-well | Q07820 | inhibition, % at 21.7 µM | hit rate 0.97% among 220,000;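 active = compounds that cut the binding signal by more than half at the single screening dose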;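 note: His-tagged Mcl-1 with europium anti-His antibody binding Bid BH3 peptide; 0% = Mcl-1 plus peptide wells and 100% = peptide-only wells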
# Target sequence (Q07820 whole entry, looked up): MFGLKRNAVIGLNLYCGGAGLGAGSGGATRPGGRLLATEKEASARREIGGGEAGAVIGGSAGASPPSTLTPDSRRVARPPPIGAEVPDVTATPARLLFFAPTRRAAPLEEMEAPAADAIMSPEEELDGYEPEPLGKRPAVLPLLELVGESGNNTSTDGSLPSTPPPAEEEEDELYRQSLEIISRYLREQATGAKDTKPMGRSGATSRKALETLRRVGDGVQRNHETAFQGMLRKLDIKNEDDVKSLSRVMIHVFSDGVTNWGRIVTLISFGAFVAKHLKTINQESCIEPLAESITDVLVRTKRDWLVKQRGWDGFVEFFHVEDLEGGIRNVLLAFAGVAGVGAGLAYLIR
# MCL1-BIM inh = disrupts human MCL1 binding to BIM-BH3 peptide; GST-MCL1 / FITC-Bim-BH3 fluorescence polarization; AID 2057; hit rate 0.68% among 320,000; inhibition, % at 10.9 µM; Q07820;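 active = inhibition above the mean inhibition of all tested compounds plus 3 SD, set per campaign, cut at about 40% in these data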;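 note: 0% = DMSO wells and 100% = unlabeled Bim-BH3 peptide control; higher means more loss of mP so more displacement of Bim peptide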
# Bim-Mcl-1 = disrupts Bim peptide binding to human Mcl-1; Q07820; Bead-based flow cytometry, Bim peptide-Mcl-1 binding; inhibition, % at 10 µM; hit rate 0.1% among 190,000; AID 1009; in the data active = inhibition above about 40%;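 note: 0% = no compound tracer wells and 100% = peptide blocker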
# Mcl1-Noxa inh = disrupts binding of human Mcl-1 to Noxa peptide | AID 1022 | inhibition, % at 21.7 µM | hit rate 1.5% among 220,000 | TR-FRET Mcl-1/Noxa peptide binding, 2 h | Q07820;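 active = compounds that cut the protein-peptide binding signal by more than 50% relative to plate controls in a single-dose test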;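 note: His-tagged Mcl-1 with rhodamine Noxa BH3 peptide and terbium anti-His antibody; 0% = Mcl-1 plus Noxa peptide wells and 100% = peptide-only wells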
# EBV gp42 inh = inhibitors of Epstein-Barr virus glycoprotein 42. hit rate 0.42% among 220,000. AID 1085. Q1HVG2. inhibition, % (tested at 21.74 µM). Fluorescence polarization binding assay, mP read-out; in the data active = inhibition above about 50%
# RBBP9 inh conf = human RBBP9 inhibition, confirmation. AID 1537. hit rate 36% among 410. inhibition, % at 7.94 µM. shares compounds with RBBP9 inh. recombinant RBBP9, FP-Rh probe fluorescence polarization;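 active = inhibition above the hit cutoff derived for the primary screen, cut at about 15% in these data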;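 note: 0% = RBBP9 with DMSO and 100% = wells lacking RBBP9 protein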
# Active calls of the source: *; . = no result given. Compounds with a hit are over-represented: about 2.2% of the library has one in this group of screens.
SMILES,RBBP9 inh,Mcl1 Bid PPI,MCL1-BIM inh,Bim-Mcl-1,Mcl1-Noxa inh,EBV gp42 inh,RBBP9 inh conf
CC1=Nc2ccccc2/C1=C/c1c(N)n2c(S(=O)(=O)C(C)C)nsc2nc1=O,-3,16,12,0,24,-5,.
CCOC(=O)C1CCCN(C(=S)Nc2ccc(F)cc2)C1 (configuration not stated),23*,-34,3,0,-16,-3,0
Cc1ccc(C)c(S(=O)(=O)N/N=C/c2ccc(N3CCOCC3)cc2)c1,-6,-48,-5,.,12,-26,.
O=C1C(CSCc2ccccc2)NC(=S)N1c1ccccc1 (configuration not stated),30*,-13,10,.,4,2,20*
O=C(Cc1ccccc1[N+](=O)[O-])Nc1ccc2c(c1)OCO2,-14,-9,-13,1,8,6,.
CC1(NC(=O)NCCCCCCNC(=O)NC2(C)CCS(=O)(=O)C2)CCS(=O)(=O)C1 (configuration not stated),.,.,-5,.,.,.,.
CCN(CC(=O)Nc1ccc2c(c1)OCCO2)C(=O)CSCC(=O)Nc1ccc(C)cc1,.,.,3,.,.,.,.
O=C(CCS(=O)(=O)c1ccccc1)NC1CCCCC1,.,.,2,.,.,.,.
COc1cc2[nH]c(=S)nc(Nc3ccc(NC(C)=O)cc3)c2cc1OC,29*,-79,24,33,78*,0,52*
CC(=O)C1=NOC2C(=O)N(c3ccccc3)C(=O)C12 (configuration not stated),.,.,6,.,.,.,.
Cc1cc(=O)oc2cc(OCC(=O)N3CCN(C(=O)C4COc5ccccc5O4)CC3)c(Cl)cc12 (configuration not stated),.,.,3,.,.,.,.
Cc1cc2ccccc2nc1SCC(=O)N1c2ccccc2CC1C (configuration not stated),14*,-32,8,-1,-36,-19,-2
O=C(NCCc1nc2ccccc2[nH]1)/C(=C/c1ccco1)NC(=O)c1ccc(Br)o1,4,-38,-4,-10,2,-21,.
COc1ccccc1N1N=C(C(=O)c2ccccc2)C2C(=O)N(c3ccc(Br)cc3)C(=O)C21 (configuration not stated),-1,-24,-15,.,-172,17,.
O=C(N/C(=C\c1cccc(Br)c1)C(=O)N1CCCCC1)c1ccco1,.,.,2,.,.,.,.
COc1ccc(-n2nnc3c(=O)n(C/C=C/c4ccccc4)cnc32)cc1,15*,-24,-2,-5,-4,0,10
O=C1CCCC2=C1C(c1ccccc1)CC(=O)N2c1ccc(F)cc1F (configuration not stated),3,-19,4,-3,-3,-6,.
COc1ccc(O)c(C=Nc2cc(NC(C)=O)c(Cl)cc2Cl)c1,15*,-57,3,-6,6,-4,4
COc1ccc(-c2cc(O)cc(O)c2)cc1,35*,-17,2,-4,10,-15,5
O=C(CN1CCN(C(c2ccccc2)c2ccccc2)CC1)NCc1ccccc1,14*,-1,7,2,14,-14,6
Cc1noc(C)c1S(=O)(=O)Nc1ccc(C(=O)N2CCC(C)CC2)cc1,18*,-2,-3,-3,-1,-4,7
O=c1/c(=C\c2cccnc2)sc2nc3ccccc3n12,-6,14,.,-4,7,-36,.
CCOc1ccccc1NC(=O)CSc1nnc2ccc(-c3cccnc3)nn12,15*,-19,-12,40*,-3,-8,9
CCCS(=O)(=O)Nc1ccc2cn[nH]c2c1,17*,-22,8,0,7,-11,-1
Oc1ccc(O)c(-c2cnns2)c1,18*,-6,14,0,30,-23,55*
SMILES,RBBP9 inh,Mcl1 Bid PPI,MCL1-BIM inh,Bim-Mcl-1,Mcl1-Noxa inh,EBV gp42 inh,RBBP9 inh conf
O=C(O)c1cccc(N/N=C/C2=C(Cl)c3cc(Cl)ccc3SC2)c1,3,89*,.,4,103*,10,.
O=C(Oc1cccc([N+](=O)[O-])c1)N1CCCCC1,16*,-40,-4,3,9,5,2
CCCCC/C=C\C/C=C\C/C=C\CCCCC(=O)O,.,.,16,.,.,.,.
Cc1ccc(/C=C/C(=O)Nc2ccc(S(N)(=O)=O)cc2)o1,7,-30,0,-1,33,-16,.
COC(=O)C1=C(C)NC2=C(C(=O)CCC2)C1c1ccc(-c2ccsc2C(=O)OC)o1 (configuration not stated),-7,-19,1,.,7,-8,.
Fc1ccc(Br)cc1C1C=C(c2ccc(Br)cc2)Nc2ncnn21 (configuration not stated),0,13,7,-1,28,7,.

# Source: PubChem
